We go through 31 compounds from ChEMBL document CHEMBL1153612, “Synthesis and antitumor activity of novel dithiocarbamate substituted chromones” (Eur J Med Chem, 2009).

What all share (type): functional, cell-based
The subject of one test is HeLa. The experiment in a line: Antiproliferative activity against human HeLa cells after 72 hrs by MTT assay. In outline: (§1)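 Cells seeded at 8000 per well in 96-well plates, exposed to compound for 72 h. MTT added at 0.5 mg/mL final and incubated 4 h. Formazan dissolved in DMSO, absorbance read at 570 nm. IC50 is the concentration giving 50% reduction in cell growth, reported as the mean of three repeated experiments.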
For orientation: Tetrazolium assays rely on reduction of a dye to a coloured formazan, in cell work by metabolically active cells.

Another test concerns HEp-2. The experiment in a line: Antiproliferative activity against human Hep2 cells after 72 hrs by MTT assay. The note with it: HEp-2, 72 h. The method, boiled down: as §1
The nature of test [1]: Antiproliferative activity against human MDA-MB-435S cells after 72 hrs by MTT assay. In outline: as §1
A further test has as its system SW480. The experiment in a line: Antiproliferative activity against human SW480 cells after 72 hrs by MTT assay. To be noted: SW480, 72 h. The method, boiled down: as §1
Another test concerns MCF7. The experiment in a line: Antiproliferative activity against human MCF7 cells after 72 hrs by MTT assay. The note with it: MCF7, 72 h. The method, boiled down: as §1
Test [2] can be described thus: Antiproliferative activity against human LM7 cells after 72 hrs by MTT assay. The note with it: LM7, 72 h. In outline:
as §1

Broadly, the IC50 is the midpoint of a concentration-inhibition curve.

Take `COc1ccc2c(=O)cc(CSC(=S)N(C(C)C)C(C)C)oc2c1`: the IC50 in the test on HeLa was above 25 µM; with HEp-2, 7.6 µM; in test [1] it was 22.1 µM; in the test on SW480, 7.2 µM; in the test on MCF7 it was above 25 µM; in test [2], 19.1 µM.
As for `CCOC(=O)c1cc(=O)c2cc(CSC(=S)N3CCCCC3)ccc2o1`, the IC50 is 5.8 µM in the test with HeLa; 3.4 µM with HEp-2; 2.9 µM in test [1]; above 25 µM in the test on SW480; 21.9 µM in the test on MCF7; 16.9 µM in test [2].
Turning to `COc1ccc2c(=O)c(CSC(=S)N(C(C)C)C(C)C)coc2c1`, the IC50 with HeLa was 5.4 µM; in the test on HEp-2 it was 8.9 µM; in test [1], 1.8 µM; with SW480, 4.8 µM; in the test with MCF7, above 40 µM; in test [2] it was 4.7 µM.
In the case of `O=c1c(Cl)c(CSC(=S)N2CCCC2)oc2ccccc12`, the IC50 in the test with HeLa amounted to 0.7 µM; in the test on HEp-2 it was 0.6 µM; in test [1] it was 1.8 µM; in the test on SW480, 1.4 µM; with MCF7 it was 2.3 µM; in test [2], 1.9 µM.
Consider `O=c1c(CSC(=S)N2CCCC2)coc2ccc(Cl)cc12`, for which the IC50 in the test on HeLa worked out at 1.3 µM; in the test with HEp-2 it was 2.1 µM; in test [1] it was 6.4 µM; in the test on SW480, 7.8 µM; in the test with MCF7, 0.6 µM; in test [2] it was 2.6 µM.
`O=c1cc(CSC(=S)N2CCCC2)oc2ccc(Cl)cc12`: the 50% inhibitory concentration (IC50) in the test on HeLa is above 40 µM; in the test with HEp-2 it was above 40 µM; in test [1], above 25 µM; with SW480, above 25 µM; in the test with MCF7, above 25 µM; in test [2], above 25 µM.
As for `O=c1c(CSC(=S)N2CCN(C(c3ccc(F)cc3)c3ccc(F)cc3)CC2)coc2ccccc12`, the IC50 was above 25 µM in the test with HeLa; 9.6 µM with HEp-2; above 40 µM in test [1]; above 40 µM with SW480; above 30 µM in the test on MCF7; above 25 µM in test [2].
As to `COc1ccc2c(=O)c(CSC(=S)N3CCOCC3)coc2c1`, the IC50 in the test on HeLa is 9.5 µM; in the test with HEp-2 it was 4.8 µM; in test [1] it was above 40 µM; in the test on SW480, 7.1 µM; in the test on MCF7, 11.8 µM; in test [2], above 40 µM.
As to `O=c1c(CSC(=S)N2CCOCC2)coc2ccc(Cl)cc12`, the IC50 in the test with HeLa is 2 µM; in the test with HEp-2, 0.9 µM; in test [1] it was 0.6 µM; in the test with SW480 it was 6.2 µM; in the test with MCF7, 8.1 µM; in test [2], 6.2 µM.
With `CN(C(=S)SCc1coc2ccccc2c1=O)c1ccccc1`, the IC50 (in the test on HeLa; with HEp-2; in test [1]; in the test on SW480; in the test with MCF7; in test [2]) was above 25 µM in each case.
As to `O=c1c(SC(=S)N2CCCC2)coc2ccc(Cl)cc12`, the IC50 with HeLa is 16.3 µM; in the test on HEp-2, 26 µM; in test [1], 24 µM; with SW480, above 25 µM; in the test with MCF7, above 25 µM; in test [2], 24.6 µM.
Regarding `CC(C)N(C(=S)SCc1cc(=O)c2cc(Cl)ccc2o1)C(C)C`, the IC50 was above 30 µM in the test on HeLa; 22.7 µM in the test on HEp-2; above 25 µM in test [1]; above 25 µM in the test with SW480; above 25 µM in the test on MCF7; above 30 µM in test [2].
Consider `O=c1c(CSC(=S)N2CCN(Cc3ccccc3)CC2)coc2ccccc12`, for which the IC50 was determined as 7.9 µM in the test with HeLa; 2.9 µM in the test on HEp-2; 4.4 µM in test [1]; 4.5 µM in the test on SW480; 9.6 µM in the test with MCF7; 19.1 µM in test [2].
Turning to `COc1ccc2c(=O)cc(CSC(=S)N3CCCCC3)oc2c1`, the IC50 with HeLa was 11.9 µM; in the test on HEp-2, 1.5 µM; in test [1], 1.5 µM; in the test with SW480, 2.3 µM; in the test with MCF7, 10 µM; in test [2] it was 5 µM.
Consider `O=c1c(Cl)c(CSC(=S)N2CCOCC2)oc2ccccc12`, for which the 50% inhibitory concentration (IC50) in the test on HeLa amounted to 4.5 µM; in the test on HEp-2 it was 9 µM; in test [1] it was 4.1 µM; in the test on SW480, 1.8 µM; in the test with MCF7, 11.1 µM; in test [2], 19.2 µM.
Regarding `O=c1c(CSC(=S)N2CCN(c3ccccc3)CC2)coc2ccccc12`, the IC50 was 7.1 µM with HeLa; 16.7 µM in the test with HEp-2; 9.7 µM in test [1]; 5.2 µM with SW480; above 30 µM with MCF7; 2.9 µM in test [2].
`CCN(CC)C(=S)SCc1cc(=O)c2cc(Cl)ccc2o1`: the IC50 is 8.7 µM in the test on HeLa; 8.8 µM with HEp-2; 23.5 µM in test [1]; above 25 µM with SW480; above 25 µM in the test on MCF7; 8.8 µM in test [2].
Regarding `O=c1cc(CSC(=S)N2CCCCC2)oc2ccccc12`, the IC50 in the test on HeLa is above 25 µM; in the test on HEp-2, 12 µM; in test [1], above 25 µM; in the test with SW480, 13.7 µM; in the test on MCF7, above 25 µM; in test [2], above 25 µM.
Turning to `O=c1cc(CSC(=S)N2CCCCC2)oc2ccc(Cl)cc12`, the concentration for half-maximal inhibition (IC50) was above 25 µM with HeLa; 1.6 µM in the test with HEp-2; 3 µM in test [1]; 2.5 µM with SW480; above 25 µM in the test with MCF7; 13.8 µM in test [2].
`O=c1cc(CSC(=S)N2CCOCC2)oc2ccccc12`: the IC50 in the test with HeLa is 35.6 µM; in the test with HEp-2, above 25 µM; in test [1] it was 22.2 µM; in the test with SW480, 24.4 µM; in the test on MCF7, 21 µM; in test [2], 25.2 µM.
Regarding `CC(C)N(C(=S)SCc1oc2ccccc2c(=O)c1Cl)C(C)C`, the IC50 was above 40 µM in the test with HeLa; 20 µM in the test with HEp-2; 23.6 µM in test [1]; 18.1 µM in the test with SW480; above 40 µM in the test with MCF7; above 40 µM in test [2].
Consider `O=c1cc(CSC(=S)N2CCN(c3ccccc3)CC2)oc2ccc(Cl)cc12`, for which the IC50 in the test with HeLa is 25.9 µM; in the test on HEp-2, 15.9 µM; in test [1], 18.6 µM; in the test with SW480, 21.2 µM; in the test with MCF7, above 25 µM; in test [2] it was 15.9 µM.
Consider `CC(C)N(C(=S)SCc1coc2ccccc2c1=O)C(C)C`, for which the concentration for half-maximal inhibition (IC50) in the test with HeLa was above 30 µM; in the test with HEp-2 it was 3 µM; in test [1], 7.9 µM; in the test with SW480, 6.8 µM; in the test on MCF7, above 30 µM; in test [2] it was 21.9 µM.
For the compound `Cc1ccc2occ(CSC(=S)N(C(C)C)C(C)C)c(=O)c2c1`, the IC50 was 1.4 µM in the test with HeLa; 0.7 µM in the test on HEp-2; 0.24 µM in test [1]; above 25 µM in the test with SW480; 6.6 µM with MCF7; 6.3 µM in test [2].
On to `Cc1ccc2occ(CSC(=S)N3CCCC3)c(=O)c2c1`, for which the IC50 in the test with HeLa is 4.4 µM; in the test on HEp-2, 3.6 µM; in test [1], 1.9 µM; in the test with SW480, 5.9 µM; with MCF7, 41.4 µM; in test [2], 3.4 µM.
Turning to `Cc1ccc2occ(CSC(=S)N3CCCCC3)c(=O)c2c1`, the IC50 in the test on HeLa is above 25 µM; with HEp-2, 0.9 µM; in test [1], 1.7 µM; with SW480 it was above 25 µM; in the test with MCF7, 0.8 µM; in test [2], 5.1 µM.
Consider `O=c1c(CSC(=S)N2CCCC2)coc2ccccc12`, for which the IC50 with HeLa was above 25 µM; in the test on HEp-2 it was 3.6 µM; in test [1] it was 3.8 µM; in the test on SW480, 2.3 µM; with MCF7, above 25 µM; in test [2] it was 6 µM.
Turning to `O=c1cc(CSC(=S)N2CCCC2)oc2ccccc12`, the IC50 with HeLa is 23.1 µM; in the test with HEp-2, 9.1 µM; in test [1], above 30 µM; in the test with SW480 it was 23.4 µM; in the test with MCF7, 35.8 µM; in test [2], 40 µM.
Regarding `O=c1c(CSC(=S)N2CCCCC2)coc2ccccc12`, the IC50 came to 2.3 µM in the test with HeLa; 0.39 µM with HEp-2; 0.47 µM in test [1]; 1.2 µM in the test with SW480; 1.7 µM with MCF7; 4.6 µM in test [2].
Take `COc1ccc2c(=O)c(CSC(=S)N3CCCC3)coc2c1`: the 50% inhibitory concentration (IC50) in the test on HeLa was 12.1 µM; in the test on HEp-2, 3.1 µM; in test [1], 1.8 µM; in the test on SW480, 4.8 µM; in the test on MCF7, 34.1 µM; in test [2], 6 µM.
For `COc1ccc2c(=O)c(CSC(=S)N3CCCCC3)coc2c1`, the IC50 is 3.5 µM with HeLa; 4.3 µM in the test with HEp-2; 0.93 µM in test [1]; 6.7 µM in the test with SW480; above 40 µM in the test with MCF7; 4.7 µM in test [2].
